Legend:
Details in all cases: stereoisomer not certain
[1] = biological target: OR10A2 (Homo sapiens) (UniProt Q9H208)
Outline: (§1)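 Each receptor–molecule pair is labelled responsive or non-responsive (inactive) according to whether the original authors judged the measured signal statistically different from baseline. The data were taken from the main text and supplementary material of published papers and checked for typos and inconsistencies. Assay methods differed by source, with transient luciferase assays in mammalian cell lines being common.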

[2] = biological target: OR10A3 (Homo sapiens) (UniProt P58181)
OR10A3 (Homo sapiens), sequence (P58181 whole entry): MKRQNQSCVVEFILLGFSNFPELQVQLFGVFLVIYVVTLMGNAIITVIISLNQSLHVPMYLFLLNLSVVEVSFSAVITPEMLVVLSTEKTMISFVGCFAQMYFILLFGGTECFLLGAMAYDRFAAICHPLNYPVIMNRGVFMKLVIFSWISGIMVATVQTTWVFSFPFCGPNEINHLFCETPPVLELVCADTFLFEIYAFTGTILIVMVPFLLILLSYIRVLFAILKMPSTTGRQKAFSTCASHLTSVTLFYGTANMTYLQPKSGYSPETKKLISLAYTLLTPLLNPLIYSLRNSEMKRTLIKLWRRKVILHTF
Outline: as §1

[3] = biological target: OR10A4 (Homo sapiens) (UniProt Q9H209)
OR10A4 (Homo sapiens), sequence (Q9H209 whole entry): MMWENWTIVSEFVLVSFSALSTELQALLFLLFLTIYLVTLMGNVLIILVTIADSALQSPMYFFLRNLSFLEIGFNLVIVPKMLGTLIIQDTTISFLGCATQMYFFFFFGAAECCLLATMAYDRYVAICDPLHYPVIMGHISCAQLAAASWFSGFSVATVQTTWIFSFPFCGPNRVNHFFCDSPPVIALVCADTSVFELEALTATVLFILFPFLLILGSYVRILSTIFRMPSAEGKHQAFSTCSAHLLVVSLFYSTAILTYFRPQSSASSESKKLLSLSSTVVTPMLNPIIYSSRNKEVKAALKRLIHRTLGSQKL
Outline: as §1

[4] = biological target: OR10A5 (Homo sapiens) (UniProt Q9H207)
OR10A5 (Homo sapiens), sequence (Q9H207 whole entry): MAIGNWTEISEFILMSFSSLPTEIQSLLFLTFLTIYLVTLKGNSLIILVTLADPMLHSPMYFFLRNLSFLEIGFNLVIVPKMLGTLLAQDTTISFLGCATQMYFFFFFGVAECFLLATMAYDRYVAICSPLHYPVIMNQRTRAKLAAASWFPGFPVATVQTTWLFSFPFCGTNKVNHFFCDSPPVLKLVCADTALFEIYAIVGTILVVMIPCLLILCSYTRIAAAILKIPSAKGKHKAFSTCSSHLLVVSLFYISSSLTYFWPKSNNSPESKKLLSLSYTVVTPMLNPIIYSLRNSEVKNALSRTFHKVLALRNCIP
Outline: as §1

[5] = biological target: OR10A6 (Homo sapiens) (UniProt Q8NH74)
OR10A6 (Homo sapiens), sequence (Q8NH74 whole entry): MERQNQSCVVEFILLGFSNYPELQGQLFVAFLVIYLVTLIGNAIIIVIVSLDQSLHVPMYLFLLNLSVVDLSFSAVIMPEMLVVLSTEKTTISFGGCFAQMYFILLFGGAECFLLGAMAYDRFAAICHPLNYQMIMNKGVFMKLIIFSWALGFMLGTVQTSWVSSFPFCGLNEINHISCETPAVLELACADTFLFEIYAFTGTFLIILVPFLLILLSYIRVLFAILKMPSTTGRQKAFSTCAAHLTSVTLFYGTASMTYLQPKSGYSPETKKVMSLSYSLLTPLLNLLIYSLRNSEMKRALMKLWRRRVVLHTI
Outline: as §1

[6] = biological target: OR10A7 (Homo sapiens) (UniProt Q8NGE5)
OR10A7 (Homo sapiens), sequence (Q8NGE5 whole entry): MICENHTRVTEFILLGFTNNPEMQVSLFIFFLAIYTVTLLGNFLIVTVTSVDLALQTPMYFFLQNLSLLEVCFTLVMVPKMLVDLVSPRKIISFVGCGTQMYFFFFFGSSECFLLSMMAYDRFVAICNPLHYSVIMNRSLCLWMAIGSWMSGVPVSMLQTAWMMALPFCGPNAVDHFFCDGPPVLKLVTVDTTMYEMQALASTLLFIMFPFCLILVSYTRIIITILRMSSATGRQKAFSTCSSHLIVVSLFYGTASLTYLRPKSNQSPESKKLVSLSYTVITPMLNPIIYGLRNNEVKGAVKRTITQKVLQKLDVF
Outline: as §1

[7] = biological target: OR10AD1 (Homo sapiens) (UniProt Q8NGE0)
OR10AD1 (Homo sapiens), sequence (Q8NGE0 whole entry): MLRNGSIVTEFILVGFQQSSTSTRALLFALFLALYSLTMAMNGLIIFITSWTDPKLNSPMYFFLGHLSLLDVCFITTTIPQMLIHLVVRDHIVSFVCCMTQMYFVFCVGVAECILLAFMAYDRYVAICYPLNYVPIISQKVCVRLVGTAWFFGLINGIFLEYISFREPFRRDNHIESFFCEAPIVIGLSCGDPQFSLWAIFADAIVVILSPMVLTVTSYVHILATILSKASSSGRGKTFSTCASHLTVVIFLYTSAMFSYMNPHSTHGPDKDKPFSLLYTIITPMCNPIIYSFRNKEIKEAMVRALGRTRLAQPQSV
Outline: as §1

[8] = biological target: OR10AG1 (Homo sapiens) (UniProt Q8NH19)
OR10AG1 (Homo sapiens), sequence (Q8NH19 whole entry): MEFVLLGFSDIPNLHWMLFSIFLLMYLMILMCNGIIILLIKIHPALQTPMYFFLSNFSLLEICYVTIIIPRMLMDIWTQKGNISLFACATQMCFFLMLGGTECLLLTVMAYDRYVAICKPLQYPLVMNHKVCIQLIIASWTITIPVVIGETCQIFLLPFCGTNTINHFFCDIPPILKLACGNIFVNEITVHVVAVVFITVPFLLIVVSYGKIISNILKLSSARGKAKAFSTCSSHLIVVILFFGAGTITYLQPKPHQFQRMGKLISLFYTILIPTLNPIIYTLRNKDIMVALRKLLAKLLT
Outline: as §1

[9] = biological target: OR10C1 (Homo sapiens) (UniProt Q96KK4)
OR10C1 (Homo sapiens), sequence (Q96KK4 whole entry): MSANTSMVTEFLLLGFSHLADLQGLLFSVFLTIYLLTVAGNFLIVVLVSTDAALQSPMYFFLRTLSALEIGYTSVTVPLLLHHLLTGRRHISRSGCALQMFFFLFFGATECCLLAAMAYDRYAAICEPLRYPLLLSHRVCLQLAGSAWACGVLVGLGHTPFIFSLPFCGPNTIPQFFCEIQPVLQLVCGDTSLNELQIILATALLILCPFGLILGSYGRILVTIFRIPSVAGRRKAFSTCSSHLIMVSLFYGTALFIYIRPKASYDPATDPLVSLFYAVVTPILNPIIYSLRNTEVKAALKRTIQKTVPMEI
Outline: as §1

[10] = biological target: OR10AC1 (Homo sapiens) (UniProt Q8NH08)
OR10AC1 (Homo sapiens), sequence (Q8NH08 whole entry): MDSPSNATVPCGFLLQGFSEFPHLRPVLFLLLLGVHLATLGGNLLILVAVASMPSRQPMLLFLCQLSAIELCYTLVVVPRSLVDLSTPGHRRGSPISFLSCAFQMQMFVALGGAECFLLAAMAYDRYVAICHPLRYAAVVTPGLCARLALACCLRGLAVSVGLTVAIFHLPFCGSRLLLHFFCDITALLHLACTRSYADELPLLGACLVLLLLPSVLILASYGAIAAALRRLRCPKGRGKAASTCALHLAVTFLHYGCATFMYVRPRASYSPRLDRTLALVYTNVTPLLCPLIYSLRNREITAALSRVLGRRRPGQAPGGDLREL
Outline: as §1

Measured: odorant receptor agonist call;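 further: active if original authors judged signal statistically different from baseline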

OR10A2 (Homo sapiens), sequence (Q9H208 whole entry): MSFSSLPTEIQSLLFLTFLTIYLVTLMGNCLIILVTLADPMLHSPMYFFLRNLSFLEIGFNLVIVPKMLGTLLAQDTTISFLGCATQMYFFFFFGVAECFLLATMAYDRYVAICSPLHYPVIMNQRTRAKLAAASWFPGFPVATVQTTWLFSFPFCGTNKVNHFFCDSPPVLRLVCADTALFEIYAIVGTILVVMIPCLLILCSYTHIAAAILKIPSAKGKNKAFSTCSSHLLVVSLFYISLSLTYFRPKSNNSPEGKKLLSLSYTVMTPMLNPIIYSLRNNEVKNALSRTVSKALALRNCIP

C=CCOC(=O)Cc1ccccc1
inactive: [1] | [2] | [3] | [4] | [5] | [6] | [7] | [8] | [9]

Cc1c([N+](=O)[O-])c(C)c([N+](=O)[O-])c(C(C)(C)C)c1[N+](=O)[O-]
inactive: [1] | [3] | [4] | [5] | [6] | [10] | [7] | [8] | [9]

From the M2OR odorant receptor database
